Ends that are not written are not given here. Peptide text beside a SMILES is read from it. * marks the point of attachment. FITC = O=C1OC2(c3ccc(O)cc3Oc3cc(O)ccc32)c2ccc(NC(=S)*)cc21
Key:
[1] = target: FITC-Bmf BH3; experiment: fluorescence polarisation
[2] = target: Mcl-1 (Mcl-1ΔN170ΔC23) (Homo sapiens, UniProt Q07820); experiment: Fluorescence polarization assay; assay type: binding
Summary of the method: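 Human Mcl-1ΔN170ΔC23 was expressed His-SUMO-tagged in E. coli Rosetta BL21(DE3), Ni-purified, ULP1-cleaved, then SEC-purified. Protein was serially diluted in 20 mM Tris pH 8.0, 50 mM NaCl with FITC-labelled BH3 peptide (10 nM), shaken 1 min, and incubated 10 min at room temperature in the dark. Polarization (mP) was read in at least three replicates, and Kd was obtained by sigmoidal dose-response nonlinear regression.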

[3] = target: FITC-Bim BH3; experiment: fluorescence polarisation
[4] = target: Bcl-xLΔC25ΔLoop (human, UniProt Q07817-1 1-208, removes the unstructured loop between residues 46–82); experiment: crystal structure
[5] = target: T1, Bcl-2ΔC32ΔLoop (human, UniProt P10415;Q07817); experiment: crystal structure
T1 chain: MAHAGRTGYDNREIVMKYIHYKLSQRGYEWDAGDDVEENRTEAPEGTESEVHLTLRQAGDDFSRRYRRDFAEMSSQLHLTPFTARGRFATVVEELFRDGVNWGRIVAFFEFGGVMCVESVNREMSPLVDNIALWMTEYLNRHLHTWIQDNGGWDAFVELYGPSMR

[6] = target: R146A Bcl-2 (human, UniProt P10415 1-207, R146A); experiment: fluorescence polarisation
[7] = target: R139A Bcl-xL (human, UniProt Q07817-1 1-208, R139A); experiment: fluorescence polarisation
[8] = target: Bcl-2ΔC32 (human, UniProt P10415 1-207); experiment: fluorescence polarisation
[9] = target: Bcl-xLΔC25 (human, UniProt Q07817-1 1-208); experiment: fluorescence polarisation

Mcl-1 (Mcl-1ΔN170ΔC23), sequence (Q07820 171-327 limits assumed, stated change not applied): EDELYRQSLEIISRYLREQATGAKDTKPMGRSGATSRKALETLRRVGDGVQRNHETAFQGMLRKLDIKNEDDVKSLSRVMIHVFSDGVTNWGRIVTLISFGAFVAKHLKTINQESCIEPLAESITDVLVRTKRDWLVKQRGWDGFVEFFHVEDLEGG
R146A Bcl-2, sequence (P10415 1-207 R146A): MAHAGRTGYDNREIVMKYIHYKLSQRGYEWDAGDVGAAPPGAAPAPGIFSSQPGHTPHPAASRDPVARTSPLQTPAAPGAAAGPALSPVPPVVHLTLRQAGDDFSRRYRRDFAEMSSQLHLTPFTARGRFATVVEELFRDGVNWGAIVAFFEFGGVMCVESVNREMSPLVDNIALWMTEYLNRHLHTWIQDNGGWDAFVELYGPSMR

Mcl-1 with Ala-227 substituted by Asp (from UniProt Q07820 171-327) (domain or fragment)
Kd [1]: 0.049 µM

CC[C@H](C)[C@H](NC(=O)[C@H](CS)NC(=O)[C@H](CCC(N)=O)NC(=O)[C@H](CC(C)C)NC(=O)[C@H](CCCCN)NC(=O)[C@H](CCCNC(=N)N)NC(=O)[C@H](C)NC(=O)[C@@H](NC(=O)[C@H](CCC(N)=O)NC(=O)[C@@H](NC(=O)[C@H](CCC(=O)O)NC(=O)[C@H](C)NC(=O)[C@H](CCC(N)=O)NC(=O)[C@H](Cc1c[nH]cn1)NC(=S)Nc1ccc2c(c1)C(=O)OC21c2ccc(O)cc2Oc2cc(O)ccc21)C(C)C)[C@@H](C)CC)C(=O)N[C@@H](C)C(=O)N[C@@H](CC(=O)O)C(=O)N[C@@H](CCC(N)=O)C(=O)N[C@@H](Cc1ccccc1)C(=O)N[C@@H](Cc1c[nH]cn1)C(=O)N[C@@H](CCCNC(=N)N)C(=O)N[C@@H](CC(C)C)C(=O)N[C@@H](Cc1c[nH]cn1)C(=O)N[C@H](C(=O)N[C@@H](CCC(N)=O)C(=O)N[C@@H](CCC(N)=O)C(=O)O)C(C)C [FITC-Bmf BH3] ({FITC}-HQAEVQIARKLQCIADQFHRLHVQQ-OH)
Kd [2]: 0.185 µM

Mcl-1ΔN170ΔC23 (from UniProt Q07820 171-327) (domain or fragment)
Kd [1]: 0.185 µM
Kd [3]: 0.0058 µM

HQAEVQIARKLQCIADQFHRLHVQQ [25-mer Bmf BH3 peptide]
binding result [4]: binds

EVQIARKLQCIADQFHRLHVQ [21-mer Bmf BH3 peptide]
binding result [5]: binds

{FITC}-HQAEVQIARKLQCIADQFHRLHVQQ [FITC-Bmf BH3]
Kd [6]: 0.623 µM
Kd [7]: 1.24 µM
Kd [8]: 0.0052 ± 0.0003 µM
Kd [9]: 0.0051 ± 0.0004 µM
